Article PMC10829792 (Cell Reports Medicine, 2024)

What was measured:
[1] = system: U2932 cells; test: Cell viability, trypan blue assay; type: cell-based, human; details: U2932 cells treated with only romidepsin (10 nM) or γPNA2-NLS (8 μM)
[2] = system: Raji cells; test: Cell viability, trypan blue assay; type: cell-based, human; details: romidepsin with or without γPNA2-NLS, mean, n = 3
[3] = system: U2932 xenograft mice; test: Tumor growth and survival study in U2932 xenograft mice; type: in vivo, mouse; details: romidepsin 1 mg/kg i.p. on days 0 and 6, n = 8
In short: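 Mice bearing U2932 tumours of 100–150 mm³ were randomised. Romidepsin 1 mg/kg i.p. on days 0 and 6, and test compound 5 mg/kg on days 1, 4, 7 and 10, alone or combined. Vehicle group included.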

[4] = system: DLBCL patient-derived xenograft (PDX) mice; test: Tumor growth in DLBCL PDX mice; type: in vivo, mouse; details: γPNA2-NLS 5 mg/kg, romidepsin 1 mg/kg i.p., n = 5 per group
In short: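 DLBCL PDX fragments were serially implanted, reharvested at ~1500 mm³, and grouped at 100–150 mm³. Dosing followed the U2932 xenograft regimen: romidepsin 1 mg/kg i.p. days 0 and 6; test compound 5 mg/kg days 1, 4, 7 and 10. Body weight and tumour volume were recorded daily. Endpoint was tumour volume 1800–2000 mm³.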

[5] = system: DLBCL PDX tumors; test: Histology and immunohistochemistry; type: in vivo, mouse; details: romidepsin study, n = 2 mice per group, n > 4 images
In short: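 DLBCL PDX mice grouped at tumour volume 100–150 mm³. Romidepsin 1 mg/kg i.p. on days 0 and 6; test compound 5 mg/kg on days 1, 4, 7 and 10. Mice euthanized at 1800–2000 mm³.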

[6] = system: γH2AX in HeLa cells; test: γH2AX foci assay, immunofluorescence; type: cell-based, human; details: 24 h, γPNA2-NLS 8 μM, bleomycin 50 and 150 μM
In short: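 HeLa cells were seeded at 100,000/well and exposed for 24 h to test compound (8 μM) or bleomycin (50 and 150 μM). Nuclei were stained with NucBlue (25 min, 37°C). Cells were fixed in 4% PFA (10 min, RT), permeabilised with 0.1% Triton X in PBS, and stained with PE-conjugated anti-γH2AX (2 h, 37°C). Read-out was fluorescence microscopy.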

Molecule | viability, day 4, single treatments [1] [% viability] | reduction in viability, day 4 [2] [%] | reduction of tumor growth [3] [fold] | lower tumor volumes / decrease on day 35 [4] [fold] | caspase-3 activation, fold increase [5] [fold] | γH2AX immunofluorescence staining [6]
C/C=C1\NC(=O)[C@H]2CSSCC/C=C/[C@H](CC(=O)N[C@H](C(C)C)C(=O)N2)OC(=O)[C@H](C(C)C)NC1=O [romidepsin] | 50 | 58 | 2 | 1.3 | ~5 | –
bleomycin | – | – | – | – | – | increased γH2AX-positive nuclei
